Here are results for six compounds from ChEMBL document CHEMBL3813633, “2-Aryl-8-aza-3-deazaadenosine analogues of 5'-O-[N-(salicyl)sulfamoyl]adenosine: Nucleoside antibiotics that block siderophore biosynthesis in Mycobacterium tuberculosis” (Bioorg Med Chem, 2016).

What is called MIC is the least concentration at which growth counts as inhibited. A low value points to inhibition by little substance.

The subject of test [1] is Mycobacterium tuberculosis. The experiment in a line: Antibacterial activity against Mycobacterium tuberculosis H37Rv under iron-deficient condition after 10 to 14 days by broth microdilution method. Type of test: functional. In outline:
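M. tuberculosis H37Rv broth microdilution in iron-deficient GAST (GAS medium without ferric ammonium citrate, pH 6.6). Compounds were added from DMSO stocks, with isoniazid as positive control and DMSO as negative control. Initial density was 10^4–10^5 cells/assay at 37 °C. Growth was read as OD620 at 10–14 days, when controls reached OD620 0.2–0.3. MIC was determined in triplicate.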
Background: Dilution methods test growth across graded concentrations, often in twofold steps.

Test [2] deals with Mycobacterium tuberculosis. The experiment in a line: Antibacterial activity against Mycobacterium tuberculosis H37Rv at 50 uM under iron-replete condition after 10 to 14 days by broth microdilution method. It counts as functional, organism-based.

≈ marks a conversion by molar mass, not a printed value. Calls of active or inactive are those of the source. No cut-off for these calls is given here.

In test [1], `Nc1nc(-c2ccccc2)cc2c1nnn2[C@@H]1O[C@H](COS(=O)(=O)NC(=O)c2ccccc2O)[C@@H](O)[C@H]1O` yielded an MIC of 25 µM (≈ 13.6 µg/mL). The result in test [2] was inactive.
As to `Nc1nc(-c2ccc(C(F)(F)F)cc2)cc2c1nnn2[C@@H]1O[C@H](COS(=O)(=O)NC(=O)c2ccccc2O)[C@@H](O)[C@H]1O`, the MIC in test [1] is greater than 50 µM. Further, the outcome in test [2] was inactive.
On to `Nc1nc(-c2ccc3ccccc3c2)cc2c1nnn2[C@@H]1O[C@H](COS(=O)(=O)NC(=O)c2ccccc2O)[C@@H](O)[C@H]1O`, for which the MIC in test [1] came to 12.5 µM (≈ 7.41 µg/mL). The result in test [2] was inactive.
`Nc1nc(-c2ccc(F)cc2)cc2c1nnn2[C@@H]1O[C@H](COS(=O)(=O)NC(=O)c2ccccc2O)[C@@H](O)[C@H]1O`: inhibition of growth in test [1] (MIC) required 19 µM (≈ 10.6 µg/mL). Also, in test [2], the outcome was inactive.
Consider `COc1ccc2cc(-c3cc4c(nnn4[C@@H]4O[C@H](COS(=O)(=O)NC(=O)c5ccccc5O)[C@@H](O)[C@H]4O)c(N)n3)ccc2c1`, for which the MIC in test [1] was found to be 19 µM (≈ 11.8 µg/mL). In test [2], the result was inactive.
The matching figures for `Cc1ccc(-c2cc3c(nnn3[C@@H]3O[C@H](COS(=O)(=O)NC(=O)c4ccccc4O)[C@@H](O)[C@H]3O)c(N)n2)cc1`: 25 µM (≈ 13.9 µg/mL) and “inactive”.
